The values that follow come from ChEMBL document CHEMBL1122783, “Synthesis of 2-(2,3-dihydro-2-oxo-1,3,4-oxadiazol-5-yl) benzo heterocycles. A novel series of orally active antiallergic agents” (J Med Chem, 1984).

Molecules are shown by their SMILES.

For experiment [1], the species on record is Rattus norvegicus. Put plainly: Concentration required to inhibit antigen-induced release of histamine (AIR) by 50% from rat peritoneal mast cells (RMC) (in vitro). The format is functional, cell-based. The note with it: Mast cell, read-out: I-50. The procedure, abridged:
(§1)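 Rat peritoneal mast cells passively sensitized in vitro with rat anti-ovalbumin serum; compounds dissolved in Me2SO (final 0.17%). Antigen-induced and spontaneous (no antigen) histamine release measured after 15-min incubation; released and residual extracted histamine determined fluorometrically on an AutoAnalyzer.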

In experiment [2] the test system is Rattus norvegicus. Put plainly: Inhibition of IgE-mediated passive cutaneous anaphylaxis (PCA) by 50% in rat dosed perorally. The following applies: po.
For experiment [3], the species on record is Rattus norvegicus. Put plainly: Concentration required to inhibit antigen-induced release of histamine (AIR) by 50% from rat peritoneal mast cells (RMC) (in vitro). The format is functional, cell-based. The procedure, abridged: as §1
The species entered for experiment [4] is Rattus norvegicus. Put plainly: Concentration required to inhibit antigen-induced release of histamine (AIR) by 50% from rat peritoneal mast cells (RMC) (in vitro); f = Stimulation of AIR. The format is functional, cell-based. The procedure, abridged:
as §1

With `CC(=O)n1nc(-c2nc3ccccc3n2C)oc1=O`, the IC50 in the experiment filed under Rattus norvegicus [1] is 500 nM. As a reminder, the ED50 is the dose at which the effect has come halfway, by size or by number of responders. High values mean weaker potency, low ones greater potency. Turning to `Oc1nnc(-c2cc3ccccc3o2)o1`, the IC50 in the experiment filed under Rattus norvegicus [1] amounted to 1500 nM. For the same compound, in the experiment on Rattus norvegicus [2], it took a dose of 2 mg/kg to reach the 50% effect level (ED50). For `Oc1nnc(-c2sc3ccccc3c2Cl)o1`, in that order: 200 nM and above 125 mg/kg. As for `CCOC(=O)Cn1nc(-c2nc3ccccc3o2)oc1=O`, the I-50 entry in the experiment filed under Rattus norvegicus [3] was “Stimulation of AIR”. On to `Cn1nc(-c2nc3ccccc3o2)oc1=O`, for which, in the experiment filed under Rattus norvegicus [4], the I50 result is “Stimulation of AIR”. In the case of `COC(=O)c1cc(OC)c2oc(-c3nnc(O)o3)nc2c1`, the IC50 in the experiment listed under Rattus norvegicus [1] stood at 300 nM. Also, the ED50 in the experiment on Rattus norvegicus [2] was determined as 9 mg/kg. For `Cc1ccc2oc(-c3nnc(O)o3)nc2c1`, in that order: 400 nM and 2 mg/kg. For the compound `Oc1nnc(-c2cc3cc(Cl)ccc3[nH]2)o1`, the ED50 in the experiment with Rattus norvegicus [2] worked out at 9 mg/kg. As to `CC1=C(c2nnc(O)o2)Cc2ccccc21`, the I-50 entry in the experiment filed under Rattus norvegicus [3] is reported as “Stimulation of AIR”. This compound also had an ED50 in the experiment on Rattus norvegicus [2] above 100 mg/kg. For `O=C([O-])c1cc(=O)c2c(OCC(O)COc3cccc4oc(C(=O)[O-])cc(=O)c34)cccc2o1.[Na+].[Na+]` [CROMOLYN SODIUM], the IC50 in the experiment listed under Rattus norvegicus [1] amounted to 3000 nM. In the experiment with Rattus norvegicus [2], this compound returned an ED50 of 6 mg/kg. `Cc1cccc2oc(-c3nnc(O)o3)nc12`: the IC50 in the experiment listed under Rattus norvegicus [1] is 1000 nM. In the case of `Oc1nnc(-c2nc3cc(Cl)ccc3o2)o1`, in the experiment listed under Rattus norvegicus [1], the IC50 amounted to 350 nM. This compound also gave an ED50 in the experiment on Rattus norvegicus [2] of 16 mg/kg. With `CCOC(=O)n1nc(-c2nc3ccc(C)cc3o2)oc1=O`, in the experiment listed under Rattus norvegicus [3], the I-50 result is given as “Stimulation of AIR”. Turning to `Cn1c(-c2nnc(O)o2)nc2ccccc21`, the IC50 in the experiment listed under Rattus norvegicus [1] came to 900 nM. In the experiment with Rattus norvegicus [2], the ED50 came to 1 mg/kg.

In the case of `CC(=O)n1nc(-c2nc3ccccc3o2)oc1=O`, the IC50 in the experiment listed under Rattus norvegicus [1] came to 1400 nM.

On to `CCOC(=O)n1nc(-c2nc3ccccc3n2C)oc1=O`, for which, in the experiment filed under Rattus norvegicus [3], the I-50 entry is recorded as “Stimulation of AIR”. For `Oc1nnc(-c2cc3ccccc3[nH]2)o1`, the IC50 in the experiment listed under Rattus norvegicus [1] stood at 33000 nM. As for `Cc1ccc2c(c1)nc(-c1nnc(O)o1)n2C`, the IC50 in the experiment filed under Rattus norvegicus [1] was 6000 nM. Besides, the ED50 with Rattus norvegicus [2] turned out to be 5 mg/kg.

As to `Oc1nnc(-c2nc3ccccc3o2)o1`, in the experiment filed under Rattus norvegicus [1], the IC50 came to 1200 nM. This compound had an ED50 in the experiment with Rattus norvegicus [2] of 3 mg/kg.

Turning to `O=C(/C=C/c1ccccc1)n1nc(-c2nc3ccccc3o2)oc1=O`, the IC50 in the experiment filed under Rattus norvegicus [1] was found to be 15000 nM. The same measure, in the same setting: the result for `CCOC(=O)c1ccc2oc(-c3nnc(O)o3)nc2c1` reads 1000 nM; that for `Oc1n[nH]c(-c2nc3ccccc3o2)n1`, 60000 nM.

In the case of `CCOC(=O)n1nc(-c2nc3ccccc3o2)oc1=O`, in the experiment filed under Rattus norvegicus [3], the I-50 result is “Stimulation of AIR”. On to `Cn1c(-c2n[nH]c(O)n2)nc2ccccc21`, for which the I-50 result in the experiment filed under Rattus norvegicus [4] is “Stimulation of AIR”. Consider `CCOC(=O)n1nc(-c2nc3cc(C)ccc3n2C)oc1=O`, for which, in the experiment listed under Rattus norvegicus [3], the I-50 result was “Stimulation of AIR”.

As to `Cc1ccc2nc(-c3nnc(O)o3)oc2c1`, the IC50 in the experiment filed under Rattus norvegicus [1] was 5000 nM. For the same compound, it took a dose of 2 mg/kg to reach the 50% effect level in the experiment on Rattus norvegicus [2] (ED50).
